In ChEMBL document CHEMBL1123529, “Analogues of substance P. Peptides containing D-amino acid residues in various positions of substance P and displaying agonist or receptor selective antagonist effects” (1986):

How the values were obtained:
[1] = biological target: Substance-P receptor (Rattus norvegicus) (UniProt P14600); assay: Antagonistic activity against Substance P receptor in rat spinal cord at concentration of 50 uM.
[2] = In vitro antagonistic activity against Substance P on guinea pig ileum at concentration of 10 uM.; assay type: functional, Cavia porcellus
Method in brief: (§1)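 Dose-response curves used a 3-min cycle with 1-min contact and washout, with SP or SP(6-11)-hexapeptide as agonist. Dose ratio is the agonist EC50 with antagonist divided by the EC50 alone. At least two preparations per compound; ratios under 2 were considered insignificant.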

[3] = biological target: Substance-P receptor (Rattus norvegicus) (UniProt P14600); assay: Antagonistic activity against Substance P(6-11) receptor in rat spinal cord at concentration of 50 uM.
[4] = biological target: Substance-P receptor (Rattus norvegicus) (UniProt P14600); assay: Antagonistic activity against Substance P receptor in rat spinal cord at concentration of 5 uM.
[5] = biological target: Substance-P receptor (Cavia porcellus) (UniProt P30547); assay: Antagonistic activity against Substance P(6-11) receptor in guinea pig ileum at concentration of 5 uM.; assay type: functional, tissue-based
Chain of Substance-P receptor (Cavia porcellus) (P30547 whole entry): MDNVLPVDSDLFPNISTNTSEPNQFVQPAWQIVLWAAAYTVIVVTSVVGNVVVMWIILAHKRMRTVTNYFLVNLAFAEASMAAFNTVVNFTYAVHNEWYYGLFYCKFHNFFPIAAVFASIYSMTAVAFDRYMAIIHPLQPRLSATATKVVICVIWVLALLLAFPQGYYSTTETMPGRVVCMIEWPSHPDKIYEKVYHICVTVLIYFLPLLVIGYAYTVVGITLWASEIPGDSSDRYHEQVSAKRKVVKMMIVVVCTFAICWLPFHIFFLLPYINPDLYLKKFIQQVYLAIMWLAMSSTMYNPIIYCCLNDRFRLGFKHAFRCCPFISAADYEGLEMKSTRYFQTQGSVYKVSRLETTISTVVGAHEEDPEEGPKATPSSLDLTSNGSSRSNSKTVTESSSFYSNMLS
Method in brief: (§2)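 Distal ileum from Dunkin-Hartley guinea pigs (300-350 g, both sexes) in a Krebs organ bath at 37 °C, gassed with 95% O2/5% CO2. Agonist (SP or SP(6-11)) dose-response curves run on a 3-min cycle with 1-min contact, with and without antagonist. Dose ratio = agonist EC50 with antagonist / EC50 alone. At least two preparations per compound; ratios below 2 taken as insignificant.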

[6] = biological target: Substance-P receptor (Cavia porcellus) (UniProt P30547); assay: Antagonistic activity against Substance P receptor in guinea pig ileum at concentration of 5 uM.; assay type: functional, tissue-based
Method in brief: as §2

[7] = In vitro antagonistic activity against Substance P(6-11) in guinea pig ileum at concentration of 10 uM.; assay type: functional, Cavia porcellus
Method in brief: as §1

[8] = biological target: Substance-P receptor (Rattus norvegicus) (UniProt P14600); assay: Antagonistic activity against Substance P(6-11) receptor in rat spinal cord at concentration of 5 uM.
[9] = biological target: Metabotropic glutamate receptor 3 (Rattus norvegicus) (UniProt P31422); assay: Antagonistic activity against Glutamate receptor in rat spinal cord at concentration of 5 uM.; assay type: functional, tissue-based
Chain of Metabotropic glutamate receptor 3 (Rattus norvegicus) (P31422 23-879 limits assumed): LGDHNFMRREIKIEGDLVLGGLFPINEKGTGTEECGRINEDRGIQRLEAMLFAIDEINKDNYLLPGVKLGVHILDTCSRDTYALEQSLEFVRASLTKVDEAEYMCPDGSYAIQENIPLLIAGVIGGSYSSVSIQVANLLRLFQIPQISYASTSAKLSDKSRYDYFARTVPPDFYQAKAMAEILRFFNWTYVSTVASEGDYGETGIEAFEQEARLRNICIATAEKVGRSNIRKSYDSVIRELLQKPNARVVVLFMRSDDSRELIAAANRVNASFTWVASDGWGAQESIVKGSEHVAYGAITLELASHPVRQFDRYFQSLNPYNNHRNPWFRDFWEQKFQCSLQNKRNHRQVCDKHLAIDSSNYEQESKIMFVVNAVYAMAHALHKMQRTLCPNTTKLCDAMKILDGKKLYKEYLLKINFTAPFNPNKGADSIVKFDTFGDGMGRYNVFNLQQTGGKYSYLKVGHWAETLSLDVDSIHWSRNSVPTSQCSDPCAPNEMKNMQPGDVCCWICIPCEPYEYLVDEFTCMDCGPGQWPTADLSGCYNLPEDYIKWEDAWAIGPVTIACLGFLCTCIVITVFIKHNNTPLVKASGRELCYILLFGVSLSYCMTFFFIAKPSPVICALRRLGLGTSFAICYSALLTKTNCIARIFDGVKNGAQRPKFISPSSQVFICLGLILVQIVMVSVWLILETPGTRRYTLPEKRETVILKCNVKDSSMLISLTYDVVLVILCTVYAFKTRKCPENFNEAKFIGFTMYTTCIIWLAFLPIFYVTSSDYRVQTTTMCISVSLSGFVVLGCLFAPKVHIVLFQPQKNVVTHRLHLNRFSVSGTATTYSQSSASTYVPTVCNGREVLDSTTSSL
Method in brief: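 Neonatal hemisectioned spinal cord from Wistar rats (Alderley Park strain, 2-7 days old), anaesthetised with intraperitoneal urethane (25% w/v, […]) and then decapitated. Cord superfused with oxygenated medium at 1 mL/min. Agonist (SP, SP(6-11), glutamate or carbachol) applied as 2-mL doses in the superfusate. Antagonist superfused for at least 15 min before agonists were retested. Read-out: % change in ventral root–cord DC potential response amplitude.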

[10] = biological target: Substance-P receptor (Cavia porcellus) (UniProt P30547); assay: Evaluated in vitro for percent agonist activity in guinea pig ileum (substance P receptor); assay type: functional, tissue-based
[11] = biological target: Substance-P receptor (Cavia porcellus) (UniProt P30547); assay: Antagonistic activity against Substance P receptor in guinea pig ileum at concentration of 100 uM.; assay type: functional, tissue-based
Method in brief: as §2

[12] = biological target: Substance-P receptor (Cavia porcellus) (UniProt P30547); assay: Antagonistic activity against Substance P(6-11) receptor in guinea pig ileum at concentration of 100 uM.; assay type: functional, tissue-based
Method in brief: as §2

Chain of Substance-P receptor (Rattus norvegicus) (P14600 whole entry, looked up): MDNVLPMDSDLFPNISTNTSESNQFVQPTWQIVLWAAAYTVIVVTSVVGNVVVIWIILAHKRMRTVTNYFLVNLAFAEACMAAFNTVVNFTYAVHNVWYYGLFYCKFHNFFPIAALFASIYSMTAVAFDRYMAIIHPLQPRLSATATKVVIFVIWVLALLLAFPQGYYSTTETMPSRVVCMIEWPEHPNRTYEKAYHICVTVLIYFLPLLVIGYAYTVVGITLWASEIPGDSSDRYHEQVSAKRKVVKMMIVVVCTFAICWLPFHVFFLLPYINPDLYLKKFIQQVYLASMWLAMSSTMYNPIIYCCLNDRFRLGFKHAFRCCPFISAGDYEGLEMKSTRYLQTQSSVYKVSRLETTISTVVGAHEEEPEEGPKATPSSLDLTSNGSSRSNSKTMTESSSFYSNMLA

| Change in amplitude response [1] [%] | Change in amplitude response [3] [%] | Change in amplitude response [4] [%] | Activity [5] [dose ratio] | Activity [6] [dose ratio] | Change in amplitude response [8] [%] | Change in amplitude response [9] [%] | SP [10] [%] | Activity [11] [dose ratio] | Activity [12] [dose ratio] | SMILES | Activity [2] [dose ratio] | Activity [7] [dose ratio] |
| --- | --- | --- | --- | --- | --- | --- | --- | --- | --- | --- | --- | --- |
| 16 | -100 | 21 | 3.4 | 6.3 | -62 | -20 |  |  |  | CSCC[C@@H](NC(=O)[C@H](CC(C)C)NC(=O)[C@@H](Cc1c[nH]c2ccccc12)NC(=O)C(Cc1ccccc1)NC(=O)[C@@H](Cc1c[nH]c2ccccc12)NC(=O)[C@H](CCC(N)=O)NC(=O)[C@H](CCC(N)=O)NC(=O)C1CCCN1C(=O)[C@H](CCCCN)NC(=O)C1CCCN1C(=O)[C@@H](N)CCCN=C(N)N)C(=O)O (stereo in doubt) | 5.3 | 4.3 |
|  |  |  |  |  |  |  | < 0.0001 | < 2 | < 2 | COC(=O)[C@@H](CCSC)NC(=O)[C@H](CC(C)C)NC(=O)CNC(=O)[C@H](Cc1c[nH]c2ccccc12)NC(=O)[C@@H](Cc1c[nH]c2ccccc12)NC(=O)[C@H](CCC(N)=O)NC(=O)[C@H](CCC(N)=O)NC(=O)[C@@H]1CCCN1C(=O)[C@H](CCCCN)NC(=O)[C@@H]1CCCN1C(=O)[C@@H](N)CCCN=C(N)N |  |  |
